Our source for the inhibition, cytotoxicity and CC50 values is ChEMBL document CHEMBL3392986, “Hydroxamic acids block replication of hepatitis C virus” (J Med Chem, 2015).

As usually defined, the inhibition is the change of the read-out against control, counted positive when it falls. What is called CC50 is the concentration at which the toxic effect on the cells reaches its halfway point.

The first data set concerns Hepatitis C virus. Kind of data set: Antiviral activity against HCV genotype 1b infected in human Huh7 cells at 1 uM after 3 days by luciferase reporter gene assay. Type of data set: functional, Hepacivirus hominis. Particulars: Huh-7, 72 h. An outline of the steps:
(§1)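 Subgenomic luciferase replicon cells seeded at 6 X 10^3 per well. Next day, medium containing compound in DMSO, or DMSO alone, was added. After three days, luciferase read with ViViRen live-cell substrate. Percent inhibition is the triplicate average; 2mA served as control in single-dose runs.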
Background: In a reporter assay the amount or activity of a reporter protein is the signal.
With `N#Cc1ccc(/C=C/C(=O)NO)cc1`, the inhibition at 1 µM stood at 45%.

The subject of the next data set is Hepatitis C virus. Kind of data set: Antiviral activity against HCV genotype 1b infected in human Huh7 cells at 10 uM after 3 days by luciferase reporter gene assay. Particulars: Huh-7, 72 h. Type of data set: functional, Hepacivirus hominis. An outline of the steps:
as §1
For the molecule `Nc1ccccc1NC(=O)/C=C/c1ccc(C(F)(F)F)cc1`, the inhibition at 10 µM is 94%.
Same read-out and setting: the result for `O=C(NO)c1cn(Cc2ccccc2)c2ccccc12` reads 99%.
Same read-out and setting: then `O=C(/C=C/c1cccnc1)NO`, with 40%.
Still for that read-out and setting: the result for `O=C(NO)c1cc2ccccc2n1-c1ccccc1` reads 41%.
Molecule `NC(=O)/C=C/c1ccc(C(F)(F)F)cc1` displayed an inhibition at 10 µM of 6%.
The same measure, in the same setting: the result for `O=C(NO)c1sc2ccccc2c1Sc1ccccc1` reads 8%.
The same measure, in the same setting: then `O=C(O)c1sc2ccccc2c1S(=O)(=O)c1ccccc1`, with 19%; and `O=C(NCC1(c2nc(-c3ccccc3)cs2)CCOCC1)c1cccc(-c2noc(C(F)(F)F)n2)c1`, with 22%.
On the same count and under the same terms, then `O=C(NO)c1cc2ccccc2[nH]1`, with 45%.
Turning to `O=C(NO)c1cc2ccccc2n1Cc1ccccc1`, the inhibition at 10 µM was determined as 82%.
For `O=C(O)/C=C/c1ccc(C(F)(F)F)cc1`, the inhibition at 10 µM came to 19%.
The same measure, in the same setting: the result for `O=C(/C=C/c1ccccc1C(F)(F)F)NO` reads 40%; that for `COC(=O)c1sc2ccccc2c1S(=O)(=O)c1ccccc1`, 5%; that for `O=C(CCc1ccc(C(F)(F)F)cc1)NO`, 35%.
On the same count and under the same terms, the result for `O=C(NO)c1cn(-c2ccccc2)c2ccccc12` reads 11%; that for `COC(=O)/C=C/c1ccc(C(F)(F)F)cc1`, 0%.
Same read-out and setting: then `O=C(C=C(c1ccccc1)c1ccccc1)NO`, with 64%; and `Cc1ccc(/C=C/C(=O)NO)cc1`, with 15%; and `O=C(/C=C/c1ccncc1)NO`, with 20%.
In the case of `O=C(NO)c1c[nH]c2ccccc12`, the inhibition at 10 µM turned out to be 0%.
Same read-out and setting: then `COc1ccc(/C=C/C(=O)NO)cc1`, with 15%.
On the same count and under the same terms, then `N#Cc1ccc(/C=C/C(=O)NO)cc1`, with 99%; and `O=C(/C=C/c1cccc(C(F)(F)F)c1)NO`, with 43%.
Take `O=C(/C=C/c1ccccn1)NO`: the inhibition at 10 µM amounted to 58%.
Still for that read-out and setting: the result for `CN1CCc2c(c3ccccc3n2Cc2ccc(C(=O)NO)cc2)C1` [TUBASTATIN A] reads 97%.

Test system in a further data set: not listed separately
As to the kind of experiment: Cytotoxicity against human HuH7 cells assessed as inhibition of cell viability at 10 uM after 3 days by CellTiter 96 assay. Type of data set: cell-based, Huh-7. Particulars: read-out: INH. Put shortly:
(§2)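 Replicon cells plated at 6 X 10^3 per well and treated the next day with compound in DMSO, DMSO alone or nothing for three days at 37 °C/5% CO2. Viability measured by CellTiter 96 AQueous One, absorbance 450 nm. Percent inhibition is the average of triplicate wells.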
Take `Nc1ccccc1NC(=O)/C=C/c1ccc(C(F)(F)F)cc1`: the cytotoxicity at 72 h, 10 µM is 82%.
Turning to `O=C(NO)c1cn(Cc2ccccc2)c2ccccc12`, the cytotoxicity at 72 h, 10 µM is 92%.
Regarding `O=C(/C=C/c1cccnc1)NO`, the cytotoxicity at 72 h, 10 µM is 2%.
As for `O=C(NO)c1cc2ccccc2n1-c1ccccc1`, the cytotoxicity at 72 h, 10 µM was 15%.
The same measure, in the same setting: the result for `NC(=O)/C=C/c1ccc(C(F)(F)F)cc1` reads 1%; that for `O=C(NO)c1sc2ccccc2c1Sc1ccccc1`, 4%.
Still for that read-out and setting: the result for `O=C(O)c1sc2ccccc2c1S(=O)(=O)c1ccccc1` reads 2%; that for `O=C(NCC1(c2nc(-c3ccccc3)cs2)CCOCC1)c1cccc(-c2noc(C(F)(F)F)n2)c1`, 21%; that for `O=C(NO)c1cc2ccccc2[nH]1`, 7%.
The same measure, in the same setting: the result for `O=C(NO)c1cc2ccccc2n1Cc1ccccc1` reads 28%; that for `O=C(O)/C=C/c1ccc(C(F)(F)F)cc1`, 0%.
`O=C(/C=C/c1ccccc1C(F)(F)F)NO`: the cytotoxicity at 72 h, 10 µM was determined as 5%.
On the same count and under the same terms, then `COC(=O)c1sc2ccccc2c1S(=O)(=O)c1ccccc1`, with 0%; and `O=C(CCc1ccc(C(F)(F)F)cc1)NO`, with 0%; and `COC(=O)/C=C/c1ccc(C(F)(F)F)cc1`, with 1%.
Turning to `O=C(C=C(c1ccccc1)c1ccccc1)NO`, the cytotoxicity at 72 h, 10 µM was 4%.
The same measure, in the same setting: then `Cc1ccc(/C=C/C(=O)NO)cc1`, with 0%.
Still for that read-out and setting: the result for `O=C(/C=C/c1ccncc1)NO` reads 0%; that for `COc1ccc(/C=C/C(=O)NO)cc1`, 0%.
The same measure, in the same setting: then `N#Cc1ccc(/C=C/C(=O)NO)cc1`, with 18%; and `O=C(/C=C/c1cccc(C(F)(F)F)c1)NO`, with 6%.
Consider `O=C(/C=C/c1ccccn1)NO`, for which the cytotoxicity at 72 h, 10 µM is 1%.
Regarding `CN1CCc2c(c3ccccc3n2Cc2ccc(C(=O)NO)cc2)C1` [TUBASTATIN A], the cytotoxicity at 72 h, 10 µM worked out at 70%.

Test system in the next data set: not listed separately
Kind of data set: Cytotoxicity against human HuH7 cells assessed as inhibition of cell viability at 1 uM after 3 days by CellTiter 96 assay. In kind it is cell-based, Huh-7. The following applies: read-out: INH. Put shortly: as §2
For the molecule `N#Cc1ccc(/C=C/C(=O)NO)cc1`, the cytotoxicity at 72 h, 1 µM is 16%.

Test system in the next data set: not listed separately
As to the kind of experiment: Cytotoxicity against human HuH7 cells assessed as inhibition of cell viability after 3 days by CellTiter 96 assay.
Settings: not given
In the case of `Cc1[nH]c2ccccc2c1CCNCc1ccc(/C=C/C(=O)NO)cc1` [PANOBINOSTAT], the CC50 at 72 h is 3.5 nM.
